Measured values published in ChEMBL document CHEMBL1134370, “Pharmacophore analysis of the nuclear oxysterol receptor LXRalpha” (J Med Chem, 2001).

What was measured:
[1] = target: T1, Oxysterols receptor LXR-alpha (Homo sapiens, UniProt Q13133); experiment: Concentration required for half maximal activity was calculated in human nuclear oxysterol receptor liver X receptor-alpha in LiSA.
T1 sequence (Q13133 whole entry): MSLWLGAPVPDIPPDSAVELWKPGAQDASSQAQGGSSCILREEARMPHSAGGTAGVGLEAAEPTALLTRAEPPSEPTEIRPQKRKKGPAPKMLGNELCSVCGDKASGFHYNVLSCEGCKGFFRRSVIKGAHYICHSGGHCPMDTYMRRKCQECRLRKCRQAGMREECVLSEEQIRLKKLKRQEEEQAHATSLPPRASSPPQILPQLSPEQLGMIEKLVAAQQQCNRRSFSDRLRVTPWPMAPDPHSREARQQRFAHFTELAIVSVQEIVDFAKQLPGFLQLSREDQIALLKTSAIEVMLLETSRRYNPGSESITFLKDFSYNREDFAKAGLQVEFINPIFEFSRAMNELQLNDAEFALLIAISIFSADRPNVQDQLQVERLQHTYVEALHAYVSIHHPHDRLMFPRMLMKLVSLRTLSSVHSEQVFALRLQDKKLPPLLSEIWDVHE
Summary of the method: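 Human LXRα ligand-binding domain (aa 183-447) with His tag, expressed in E. coli, purified and biotinylated. Protein and biotinylated SRC1 peptide (aa 675-699) were pre-bound to streptavidin-APC and streptavidin-europium. The final mix (10 nM each) was read by TR-FRET at 665 nm after 2-4 h at room temperature. Compounds 1 nM-100 µM; EC50 from half-maximal fluorescence, n = 3, standard error.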

[2] = target: T2, Oxysterols receptor LXR-alpha (Homo sapiens) (UniProt Q13133); experiment: Tested for its ability to activate Liver X receptor-alpha expressed as Relative efficacy determined by maximal increase in relative fluorescence in LiSA
T2 sequence (whole entry): T1 sequence (Q13133 whole entry)
Summary of the method: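 Human LXRα ligand-binding domain (aa 183-447) with a His tag, expressed in E. coli, biotinylated and coupled to streptavidin-allophycocyanin. A biotinylated SRC1 peptide (aa 675-699) was coupled to streptavidin-europium. Final concentrations: 10 nM protein and peptide in pH 7.5 MOPS buffer, compound 1 nM–100 µM. Incubated 2-4 h at room temperature; time-resolved FRET read at 665 nm. Efficacy is the maximal fluorescence increase relative to 24(S),25-epoxycholesterol.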

[3] = target: T1, Oxysterols receptor LXR-alpha; experiment: Binding affinity towards LXR alpha receptor was determined in a competition binding assay
[4] = target: T2, Oxysterols receptor LXR-alpha (Homo sapiens); experiment: Tested for its ability to activate Liver X receptor-alpha expressed as Relative efficacy determined by maximal increase in relative fluorescence in LiSA by 100 uM
Summary of the method: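 TR-FRET ligand-sensing assay of SRC1 peptide recruitment to biotinylated human LXRα LBD (aa 183-447, E. coli), 10 nM each in MOPS/NaF buffer pH 7.5. Run at room temperature for 2-4 h, read at 665 nm. Relative efficacy is the maximal increase in relative fluorescence compared with 24(S),25-epoxycholesterol. Compounds tested up to 100 µM.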

| Compound | EC50 [1] | RE [2] | Ki [3] | RE [4] |
| --- | --- | --- | --- | --- |
| CC(C)CC[C@@H](O)[C@@H](C)[C@H]1CC[C@H]2[C@@H]3CC=C4C[C@@H](O)CC[C@]4(C)[C@H]3CC[C@]12C [22(R)-HYDROXYCHOLESTEROL] | 325 nM | 0.85 |  |  |
| CC(C)C(=O)NC[C@@H](C)[C@H]1CC[C@H]2[C@@H]3CC=C4C[C@@H](O)CC[C@]4(C)[C@H]3CC[C@]12C |  | < 0.1 |  |  |
| CC(C)C(=O)CC[C@@H](C)[C@H]1CC[C@H]2[C@@H]3CC=C4C[C@@H](O)CC[C@]4(C)[C@H]3CC[C@]12C | 180 nM | 1.3 |  |  |
| CC(C)C[C@@H](O)C[C@@H](C)[C@H]1CC[C@H]2[C@@H]3CC=C4C[C@@H](O)CC[C@]4(C)[C@H]3CC[C@]12C |  | < 0.1 |  |  |
| CC(C)CCC[C@](C)(O)[C@H]1CC[C@H]2[C@@H]3CC=C4C[C@@H](O)CC[C@]4(C)[C@H]3CC[C@@]21C | 470 nM | 1 |  |  |
| CC(C)[C@H](O)CC[C@@H](C)[C@H]1CC[C@H]2[C@@H]3CC=C4C[C@@H](O)CC[C@]4(C)[C@H]3CC[C@]12C | 220 nM | 0.85 |  |  |
| C[C@H](CNC(=O)N(C)C)[C@H]1CC[C@H]2[C@@H]3CC=C4C[C@@H](O)CC[C@]4(C)[C@H]3CC[C@]12C |  | < 0.1 |  |  |
| C[C@H](CCC(=O)N(C)C)[C@H]1CC[C@H]2[C@@H]3CC=C4C[C@@H](O)CC[C@]4(C)[C@H]3CC[C@]12C | 170 nM | 1.4 |  |  |
| CNC(=O)CC[C@@H](C)[C@H]1CC[C@H]2[C@@H]3CC=C4C[C@@H](O)CC[C@]4(C)[C@H]3CC[C@]12C | 720 nM | 0.55 |  |  |
| CC(C)C[C@H](O)C[C@@H](C)[C@H]1CC[C@H]2[C@@H]3CC=C4C[C@@H](O)CC[C@]4(C)[C@H]3CC[C@]12C | 5900 nM | 0.7 |  |  |
| C[C@H](CCCC(C)(C)O)[C@H]1CC[C@H]2[C@@H]3CC=C4C[C@@H](O)CC[C@]4(C)[C@H]3CC[C@]12C | 1160 nM | 0.35 |  |  |
| CC(C)CC[C@H](O)[C@@H](C)[C@H]1CC[C@H]2[C@@H]3CC=C4C[C@@H](O)CC[C@]4(C)[C@H]3CC[C@]12C |  |  | 180 nM | < 0.1 |
| CC(C)CCC[C@@H](C)[C@H]1CC[C@H]2[C@@H]3CC=C4C[C@@H](O)CC[C@]4(C)[C@H]3CC[C@]12C |  | < 0.1 |  |  |
| C[C@H](CC[C@@H]1OC1(C)C)[C@H]1CC[C@H]2[C@@H]3CC=C4C[C@@H](O)CC[C@]4(C)[C@H]3CC[C@]12C [24(S),25-EPOXYCHOLESTEROL] | 460 nM | 1 |  |  |
| C[C@H](CCC(=O)O)[C@H]1CC[C@H]2[C@@H]3CC=C4C[C@@H](O)CC[C@]4(C)[C@H]3CC[C@]12C | 3000 nM | 0.2 |  |  |
| C[C@H](CC[C@H]1OC1(C)C)[C@H]1CC[C@H]2[C@@H]3CC=C4C[C@@H](O)CC[C@]4(C)[C@H]3CC[C@]12C | 670 nM | 1 |  |  |
| C[C@@H](CO)CCC[C@@H](C)[C@H]1CC[C@H]2[C@@H]3CC=C4C[C@@H](O)CC[C@]4(C)[C@H]3CC[C@]12C | 250 nM | 0.3 |  |  |
| C[C@H](C[C@@H](CO)C(C)(C)O)[C@H]1CC[C@H]2[C@@H]3CC=C4C[C@@H](O)CC[C@]4(C)[C@H]3CC[C@]12C |  | < 0.1 |  |  |
| COC(=O)CC[C@@H](C)[C@H]1CC[C@H]2[C@@H]3CC=C4C[C@@H](O)CC[C@]4(C)[C@H]3CC[C@]12C | 105 nM | 1.1 |  |  |
| CC(C)[C@@H](O)CC[C@@H](C)[C@H]1CC[C@H]2[C@@H]3CC=C4C[C@@H](O)CC[C@]4(C)[C@H]3CC[C@]12C | 130 nM | 1 |  |  |
